Bioassay records: PubChem BioAssay, The Scripps Research Institute Molecular Screening Center
Hits are enriched below; roughly 1.8% of the tested compounds scored in any of these assays.
M5 ag = CHRM5 agonism in calcium assay; CHO-K1 hM5 cells, Fluo-8 calcium fluorescence; 0% DMSO wells, 100% maximal acetylcholine response; 360,000 compounds, 0.19% hits; AID 624037; activation, % at 3 µM;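 active means activation above the run's mean over test compounds plus 3 SD, cut at about 23% in these data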;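 further: signal is peak over basal fluorescence ratio across the kinetic read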
Target sequence (P08912 whole entry, looked up): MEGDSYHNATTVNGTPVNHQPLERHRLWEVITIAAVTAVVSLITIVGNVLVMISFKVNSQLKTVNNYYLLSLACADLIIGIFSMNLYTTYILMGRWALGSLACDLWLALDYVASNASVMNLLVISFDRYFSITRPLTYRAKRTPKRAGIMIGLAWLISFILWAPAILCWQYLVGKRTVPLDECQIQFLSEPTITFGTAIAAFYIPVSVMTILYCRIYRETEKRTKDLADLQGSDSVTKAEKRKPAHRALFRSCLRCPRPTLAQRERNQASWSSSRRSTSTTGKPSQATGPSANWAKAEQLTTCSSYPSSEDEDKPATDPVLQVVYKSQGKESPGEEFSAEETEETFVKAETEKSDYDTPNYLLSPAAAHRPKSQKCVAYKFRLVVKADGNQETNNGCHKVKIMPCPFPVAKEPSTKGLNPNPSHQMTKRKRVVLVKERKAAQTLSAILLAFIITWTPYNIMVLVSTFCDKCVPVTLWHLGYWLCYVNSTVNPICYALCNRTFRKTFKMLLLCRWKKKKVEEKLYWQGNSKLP
M4 PAM = positive allosteric modulators of human muscarinic M4 receptor; CHO-K1 hM4/Gqi5, Fluo-8 calcium fluorescence, ACh EC20; 0% = ACh EC20, 100% = maximal ACh; activation, % at 3 µM; 360,000 compounds, 0.4% hits; AID 624126;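 active means activation above its plate's cutoff, the mean activation of sample wells plus 3 SD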
M4 antag = antagonists of human muscarinic M4 receptor (CHRM4); inhibition, % at 3 µM; CHO-hM4 cells, ACh EC80, Fluo-8 calcium fluorescence; 360,000 compounds, 0.73% hits;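 active means inhibition above its plate's cutoff, the mean inhibition of sample wells plus 3 SD, cut at about 27% in these data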;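 further: 0% = acetylcholine EC80 with DMSO and 100% = DMSO without agonist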
M5 PAM = potentiates acetylcholine response at human M5 receptor. P08912. CHO-K1 hM5, Fluo-8 calcium, ACh EC20 PAM; 0% = ACh EC20, 100% = ACh EC100. activation, % at 3 µM. 360,000 compounds, 0.3% hits;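 active means activation above the run cutoff, the mean activation of all test compounds plus 3 SD, cut at about 18% in these data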
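System: CHO-K1 hM5 cells. Reagent: acetylcholine, EC20 level. Compound dosing: single dose, 3 µM nominal final test concentration. Timing: Post-acetylcholine fluorescence recording 140 s. Detection: Fluo-8 calcium fluorescence. Read-out: % activation, ACh-normalized. Benchmarks: ACh EC20 and EC100 wells. Repeats: singlicate, one well per test compound.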
CHRM4 agonist = CHRM4 agonism in calcium assay; CHO-K1 hM4/Gqi5, Fluo-8 calcium fluorescence; vehicle 0%, full acetylcholine response 100%; activation, % at 3 µM; 360,000 compounds, 0.14% hits; AID 624127;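 active means activation above the run mean over all test wells plus 3 SD, cut at about 32% in these data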;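 further: peak over basal fluorescence ratio per well then scaled between controls; 0% = DMSO wells and 100% = acetylcholine at EC100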
CHRM5 antagonist = antagonists of human muscarinic M5 receptor (CHRM5). inhibition, % at 3 µM. 360,000 compounds, 0.59% hits. AID 624040. CHO-hM5 cells, Fluo-8 calcium fluorescence, ACh EC80. P08912;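 active means inhibition above a per-plate cutoff, the mean of that plate's test compounds plus 3 SD, cut at about 27% in these data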;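 further: 0% = acetylcholine EC80 with DMSO and 100% = DMSO without agonist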
Starred values were filed as active, the others as inactive.

SMILES	M5 ag	M4 PAM	M4 antag	M5 PAM	CHRM4 agonist	CHRM5 antagonist
CCc1ccccc1-n1c(SCC(=O)NC)nnc1-c1ccco1	8.6	7.7	-3.3	18.2*	1.1	-16.4
COc1ccc([C@@H]2CC=C(C(=O)O)[C@H](c3ccccc3F)N2S(=O)(=O)c2ccccc2C)cc1	4.4	-1.0	0.9	20.0*	-0.2	-5.2
CC(=O)Nc1ccccc1OCC(=O)c1cc(C)n(Cc2cccs2)c1C	6.1	-8.3	22.4	-17.0	12.3	29.7*
Cc1cc(/C=C2\C(=N)N3N=C(c4ccco4)SC3=NC2=O)c(C)n1Cc1ccccc1	1.1	-20.8	8.0	-10.3	8.2	1.0
Cc1cc(C)n2nc(S(=O)(=O)NC(C)(C)C)nc2n1	1.2	8.3	2.6	19.1*	2.4	0.1
Cc1ccc2cccc(OCC(=O)Nc3cccc(S(=O)(=O)N4CCCC4)c3)c2n1	-0.1	-13.6	19.1	-40.7	25.1	18.6
Cc1cc(Br)c(NC(=O)CN2C(=O)NC3(CCOc4ccccc43)C2=O)c(Br)c1 (stereo not given)	1.8	-0.5	-1.7	-6.0	2.7	5.9
CCN(Cc1cc2ccccc2[nH]c1=O)C(=O)C1CCCCC1	2.5	-0.2	3.2	-1.0	2.8	3.5
CSc1ccc(Cn2nnc(C(=O)NCc3ccccc3)c2N)cc1	41.8*	-2.8	-7.9	-4.4	60.6*	9.2
C#CCNC(=O)C[C@@H]1C[C@@]2(C(=O)OC)CCCCC=C2N(Cc2ccco2)C1=O	7.1	6.4	-1.8	14.3	0.8	-17.2
O=C(CCCCCn1c(=S)[nH]c2cc3c(cc2c1=O)OCO3)N1CCN(C2CCCCC2)CC1	-5.5	-27.2	11.8	-15.2	9.5	30.9*
C[C@@H](CSc1ccc(Br)cc1)CN1CC[C@H](NC(=O)OCc2ccccc2)CCC1=O	2.1	-5.1	28.0*	-15.3	16.6	14.9
O=C(c1ccc(N2CCCC2=O)cc1)N1CCN(c2ccccc2)CC1	1.3	6.3	-5.1	45.3*	0.8	10.7
CN(C(=O)c1ccc(-c2ccccc2)cc1)C1CCCCC1	-3.0	-0.4	-2.3	2.1	0.1	3.0
Cc1ccc(C(=O)Nc2cccc(C(=O)NCc3ccccc3)c2)o1	-3.7	-0.8	26.9*	-6.3	3.7	11.5
COc1ccc(Cn2cc(F)c(=O)n(C)c2=O)cc1[N+](=O)[O-]	2.5	0.1	-6.8	18.2*	1.4	-9.5
CC1(C(=O)NS(=O)(=O)c2ccc(C#N)cc2)CCN1C(=O)c1cccc2ccccc12 (stereo not given)	0.7	-0.6	-2.2	-5.9	-0.4	7.6
COC(=O)CCCn1cc(CN2CC(N3CCCCC3)CS2(=O)=O)nn1 (stereo not given)	2.5	5.0	2.4	-0.5	0.6	-4.7
Cc1ccc(C(C)C)cc1S(=O)(=O)NCc1ccccn1	0.5	3.3	-3.3	-5.0	0.9	-3.0
CCOC(=O)c1c(NC(=O)COC(=O)Cn2cnc3c2c(=O)n(C)c(=O)n3C)sc(C)c1CC	1.0	23.8*	-4.6	-8.9	2.8	6.2
CC(NC(=O)C1CCN(C(=O)[C@@H]2Cc3ccccc3CN2)CC1)c1ccccc1 (stereo not given in full)	-4.6	3.2	6.9	3.5	0.2	6.3
CCN1CCN(CNC(=O)c2cnccn2)CC1	-1.7	19.1	-1.0	20.7*	0.7	4.7
CN(C(=O)c1cccc(Br)c1)C1CCS(=O)(=O)C1 (stereo not given)	1.1	1.5	3.5	3.0	1.3	0.1
NS(=O)(=O)c1ccc(Nc2nc(-c3ccc4ccccc4c3)cs2)cc1	19.6	6.4	36.9*	8.1	7.0	3.9
Cc1cccc(N2C(=O)CC(N3CCN(Cc4ccc5c(c4)OCO5)CC3)C2=O)c1 (stereo not given)	-2.8	5.8	-1.3	18.2*	1.1	16.0
CC(=O)COc1ccccc1OC(=O)c1ccco1	-1.6	2.2	4.6	2.6	-0.1	-0.4
CCOC(=O)C1CCN(c2ncnc3c(C)csc23)CC1	5.8	-46.3	34.7*	-31.5	21.9	19.5
O=C(NCCN1CCOCC1)c1ccc2c(c1)N(Cc1ccc(Cl)cc1)C(=O)CS2	-6.2	-14.8	6.3	-4.5	3.2	-1.4
